These results are taken from ChEMBL document CHEMBL4706672 (J Med Chem, 2021).

For one test, the system named is BXPC-3. As to the kind of experiment: Inhibition of colony formation in human BxPC-3 cells assessed as reduction in colony formation at 0.06 to 0.5 uM incubated for 7 to 10 days in presence of NQO1 inhibitor dicoumarol. Particulars: dose 0.06-0.5 µM.
For test [1], the target named is T1, Protein cereblon/Signal transducer and activator of transcription 3 (Homo sapiens, UniProt P40763+Q96SW2). The test is described as follows: Protac activity at CRBN/STAT3 in human BxPC-3 cells assessed as STAT3 degradation incubated for 16 hrs by proteomic analysis. It is filed as cell-based. Summed up:
(§1)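 BxPC-3 cells exposed 16 h in triplicate (control, PROTAC) or duplicate (other arms); lysed in RIPA at 4 °C, 75 μg protein per sample. Reduced with DTT (1 h, 55 °C), alkylated with 2-chloroacetamide, acetone-precipitated, trypsin-digested overnight at 37 °C, TMT 10plex labelled, relative quantitation by LC-tandem MS.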

Test [2] concerns the target Protein cereblon/G2/mitotic-specific cyclin-B1 (Homo sapiens) (UniProt P14635+Q96SW2). The test is described as follows: Protac activity at CRBN/CCNB1 in human BxPC-3 cells assessed as CCNB1 degradation incubated for 16 hrs by proteomic analysis. It is filed as cell-based. The essentials:
(§2)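 TMT 10plex proteomics. […] Samples (75 μg) were reduced with DTT, alkylated with 2-chloroacetamide, acetone-precipitated, trypsin-digested overnight at 37 °C and TMT-labeled for LC-MS/MS relative quantitation.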

In test [3] the target is Protein cereblon/Pleckstrin homology-like domain family B member 1 (Homo sapiens) (UniProt Q96SW2+Q86UU1). The test is described as follows: Protac activity at CRBN/PHLDB1 in human BxPC-3 cells assessed as PHLDB1 degradation incubated for 16 hrs by proteomic analysis. It is filed as cell-based. Summed up: as §2
Test [4] concerns the target Protein cereblon/Small EDRK-rich factor 2 (Homo sapiens) (UniProt Q96SW2+P84101). The test is described as follows: Protac activity at CRBN/SERF2 in human BxPC-3 cells assessed as SERF2 degradation incubated for 16 hrs by proteomic analysis. In kind it is cell-based. Summed up: as §2
Test [5] has as its target Protein cereblon/Procollagen-lysine,2-oxoglutarate 5-dioxygenase 2 (Homo sapiens) (UniProt Q96SW2+O00469). As to the kind of experiment: Protac activity at CRBN/PLOD2 in human BxPC-3 cells assessed as PLOD2 degradation incubated for 16 hrs by proteomic analysis. It is filed as cell-based. Summed up:
as §2

Test [6] deals with Protein cereblon/Carbohydrate sulfotransferase 14 (Homo sapiens) (UniProt Q96SW2+Q8NCH0). As to the kind of experiment: Protac activity at CRBN/CHST14 in human BxPC-3 cells assessed as CHST14 degradation incubated for 16 hrs by proteomic analysis. In kind it is cell-based. Summed up:
as §2

Test [7] concerns the target T2, Protein cereblon/E3 ubiquitin-protein ligase ZFP91 (Homo sapiens, UniProt Q96SW2+Q96JP5). The test is described as follows: Protac activity at CRBN/ZFP91 in human BxPC-3 cells assessed as ZF91 protein degradation at 1 uM incubated for 16 hrs in presence of proteasome inhibitor carfilzomib by western blot analysis. In kind it is cell-based. Summed up:
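BxPC-3 cells pretreated 1 h with carfilzomib at 1 μM, then exposed 16 h. Lysates blotted for ZFP91 with GAPDH control; bands quantified by densitometry.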
For orientation: A western blot detects proteins with antibodies after separation by electrophoresis.

Test [8] in a line: Upregulation of MPV17 protein levels in human BxPC-3 cells incubated for 16 hrs by proteomic analysis. It is filed as functional. The essentials:
as §1

Test [9] addresses Protein cereblon/Endothelial differentiation-related factor 1 (Homo sapiens) (UniProt Q96SW2+O60869). As to the kind of experiment: Protac activity at CRBN/EDF1 in human BxPC-3 cells assessed as EDF1 degradation incubated for 16 hrs by proteomic analysis. It is filed as cell-based. The essentials: as §2
The target of test [10] is Protein cereblon/Cystatin-C (Homo sapiens) (UniProt P01034+Q96SW2). The test is described as follows: Protac activity at CRBN/CST3 in human BxPC-3 cells assessed as CST3 degradation incubated for 16 hrs by proteomic analysis. In kind it is cell-based. The essentials: as §2
Test [11] concerns the target T2, Protein cereblon/E3 ubiquitin-protein ligase ZFP91. As to the kind of experiment: Protac activity at CRBN/ZFP91 in human BxPC-3 cells assessed as induction of ZF91 degradation at 1 uM incubated for 16 hrs by western blot analysis. It is filed as cell-based. The essentials: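 BxPC-3 cells treated for 4, 16 or 24 h across a concentration series. ZFP91 immunoblotted against GAPDH; bands quantified by densitometry, DC50 calculated from dose-response curves of the densitometry.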

For test [12], the target named is T1, Protein cereblon/Signal transducer and activator of transcription 3. The test is described as follows: Protac activity at CRBN/STAT3 in human BxPC-3 cells assessed as decrease in STAT3 expression level at 2 to 6 uM incubated for 12 hrs in presence of proteasome inhibitor MG132 by western blot analysis. In kind it is cell-based. The conditions noted are these: dose 2-6 µM. Summed up: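 Immunoblot of BxPC-3 cells given a 2 h pretreatment with MG132 at 10 μM, then test agent for 12 h. Cell lysis, BCA assay, SDS-PAGE/PVDF, probed for STAT3, pSTAT3 and NQO1 with GAPDH as reference.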

For test [13], the target named is Protein cereblon/Eukaryotic peptide chain release factor GTP-binding subunit ERF3A (Homo sapiens) (UniProt Q96SW2+P15170). The test is described as follows: Protac activity at CRBN/GSPT in human BxPC-3 cells assessed as degradation of GSPT at 1 to 3 uM incubated for 16 hrs by western blot analysis. In kind it is cell-based. The conditions noted are these: dose 1-3 µM. The essentials: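 BxPC-3 cells were treated with compound for 16 h, then lysed and immunoblotted for GSPT (1:1000) alongside GAPDH. Detection used fluorescent secondary antibodies on an Odyssey imager, and bands were quantified by densitometry.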

Test [14] is described as follows: Upregulation of AKR1C2 protein levels in human BxPC-3 cells incubated for 16 hrs by proteomic analysis. In kind it is functional. The essentials:
as §1

Test [15] has as its target Protein cereblon/E3 SUMO-protein ligase NSE2 (Homo sapiens) (UniProt Q96SW2+Q96MF7). As to the kind of experiment: Protac activity at CRBN/NSMCE2 in human BxPC-3 cells assessed as NSMCE2 degradation incubated for 16 hrs by proteomic analysis. In kind it is cell-based. The essentials:
as §2

For test [16], the target named is T2, Protein cereblon/E3 ubiquitin-protein ligase ZFP91. The test is described as follows: Protac activity at CRBN/ZFP91 in human BxPC-3 cells assessed as degradation of ZFP91 at 0.5 uM incubated for 16 hrs in presence of napabucasin by western blot analysis. In kind it is cell-based. The essentials: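 Whole-cell lysates immunoblotted for ZFP91, GAPDH reference, densitometric quantification.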

The target of test [17] is Protein cereblon/SET domain-containing protein 4 (Homo sapiens) (UniProt Q96SW2+Q9NVD3). The test is described as follows: Protac activity at CRBN/SETD4 in human BxPC-3 cells assessed as SETD4 degradation incubated for 16 hrs by proteomic analysis. It is filed as cell-based. The essentials:
as §2

Test [18] addresses Protein cereblon/Kunitz-type protease inhibitor 1 (Homo sapiens) (UniProt Q96SW2+O43278). The test is described as follows: Protac activity at CRBN/SPINT1 in human BxPC-3 cells assessed as SPINT1 degradation incubated for 16 hrs by proteomic analysis. It is filed as cell-based. Summed up:
as §2

Test [19] can be described thus: Upregulation of HMGCR protein levels in human BxPC-3 cells incubated for 16 hrs by proteomic analysis. It is filed as functional. The essentials: as §1
The target in test [20] is Protein cereblon/Protein PRRC2B (Homo sapiens) (UniProt Q96SW2+Q5JSZ5). The test is described as follows: Protac activity at CRBN/PRRC2B in human BxPC-3 cells assessed as PRRC2B degradation incubated for 16 hrs by proteomic analysis. In kind it is cell-based. Summed up:
as §2

For test [21], the target named is Protein cereblon/Dynein light chain Tctex-type 1 (Homo sapiens) (UniProt Q96SW2+P63172). As to the kind of experiment: Protac activity at CRBN/DYNLT1 in human BxPC-3 cells assessed as DYNLT1 degradation incubated for 16 hrs by proteomic analysis. It is filed as cell-based. The essentials: as §2
In test [22] the target is Protein cereblon/Protein FAM3C (Homo sapiens) (UniProt Q96SW2+Q92520). The test is described as follows: Protac activity at CRBN/FAM3C in human BxPC-3 cells assessed as FAM3C degradation incubated for 16 hrs by proteomic analysis. It is filed as cell-based. The essentials: as §2

The source made the active and inactive calls. The rule behind the calls is not given here.

T2 sequence (Q96JP5 2-570 partner limits assumed): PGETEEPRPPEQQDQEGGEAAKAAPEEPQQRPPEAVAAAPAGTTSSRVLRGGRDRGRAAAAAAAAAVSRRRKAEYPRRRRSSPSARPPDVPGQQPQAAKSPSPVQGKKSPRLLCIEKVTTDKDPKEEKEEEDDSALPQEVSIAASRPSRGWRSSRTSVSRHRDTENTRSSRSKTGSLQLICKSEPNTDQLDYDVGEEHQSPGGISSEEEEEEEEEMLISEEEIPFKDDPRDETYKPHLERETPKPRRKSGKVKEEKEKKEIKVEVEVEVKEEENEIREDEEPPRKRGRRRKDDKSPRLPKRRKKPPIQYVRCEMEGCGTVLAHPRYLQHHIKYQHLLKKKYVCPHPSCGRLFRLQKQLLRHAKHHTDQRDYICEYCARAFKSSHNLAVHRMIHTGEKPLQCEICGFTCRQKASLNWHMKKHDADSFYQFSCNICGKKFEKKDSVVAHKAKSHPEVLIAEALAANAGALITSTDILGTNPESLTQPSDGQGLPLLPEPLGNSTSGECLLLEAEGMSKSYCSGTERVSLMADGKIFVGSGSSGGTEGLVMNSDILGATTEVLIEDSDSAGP
T2 sequence (Q96SW2 whole entry): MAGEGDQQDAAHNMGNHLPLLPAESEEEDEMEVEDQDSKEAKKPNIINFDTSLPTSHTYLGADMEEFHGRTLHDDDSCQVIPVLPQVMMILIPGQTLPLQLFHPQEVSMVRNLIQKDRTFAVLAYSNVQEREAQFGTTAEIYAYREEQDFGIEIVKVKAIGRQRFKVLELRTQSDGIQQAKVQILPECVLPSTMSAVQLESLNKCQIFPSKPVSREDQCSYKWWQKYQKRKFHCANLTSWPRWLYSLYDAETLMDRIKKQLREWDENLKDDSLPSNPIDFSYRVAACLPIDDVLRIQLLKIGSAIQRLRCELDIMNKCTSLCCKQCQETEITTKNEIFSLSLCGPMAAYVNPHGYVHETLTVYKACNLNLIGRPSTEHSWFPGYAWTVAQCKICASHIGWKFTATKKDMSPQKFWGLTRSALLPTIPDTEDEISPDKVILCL
T1 sequence (P40763 2-770 limits assumed): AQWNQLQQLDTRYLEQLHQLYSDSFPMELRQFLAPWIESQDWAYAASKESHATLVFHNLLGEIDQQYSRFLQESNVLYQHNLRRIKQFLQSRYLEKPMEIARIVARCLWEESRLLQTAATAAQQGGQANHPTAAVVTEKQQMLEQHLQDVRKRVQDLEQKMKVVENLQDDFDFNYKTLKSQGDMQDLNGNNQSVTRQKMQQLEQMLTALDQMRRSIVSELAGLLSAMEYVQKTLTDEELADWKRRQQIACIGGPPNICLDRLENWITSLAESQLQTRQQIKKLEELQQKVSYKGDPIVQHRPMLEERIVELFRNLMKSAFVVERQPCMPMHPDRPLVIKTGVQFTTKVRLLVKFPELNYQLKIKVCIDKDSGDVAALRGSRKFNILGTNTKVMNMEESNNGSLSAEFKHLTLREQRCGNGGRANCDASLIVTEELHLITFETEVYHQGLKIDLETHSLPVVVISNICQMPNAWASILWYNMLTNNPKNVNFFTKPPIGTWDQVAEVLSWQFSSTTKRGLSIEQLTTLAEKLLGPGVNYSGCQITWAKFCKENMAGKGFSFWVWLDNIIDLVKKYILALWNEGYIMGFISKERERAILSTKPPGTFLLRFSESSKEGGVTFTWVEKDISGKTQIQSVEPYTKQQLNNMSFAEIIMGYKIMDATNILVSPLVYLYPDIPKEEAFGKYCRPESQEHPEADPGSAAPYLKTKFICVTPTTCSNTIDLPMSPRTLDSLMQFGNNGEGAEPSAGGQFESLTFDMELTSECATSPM
T1 sequence (Q96SW2 whole entry partner): as the sequence (Q96SW2 whole entry) above
Protein cereblon/SET domain-containing protein 4 (Homo sapiens), sequence (Q96SW2 whole entry, looked up, the tested form may be a part): as the sequence (Q96SW2 whole entry) above
Protein cereblon/SET domain-containing protein 4 (Homo sapiens), sequence (Q9NVD3 whole entry, looked up, the tested form may be a part): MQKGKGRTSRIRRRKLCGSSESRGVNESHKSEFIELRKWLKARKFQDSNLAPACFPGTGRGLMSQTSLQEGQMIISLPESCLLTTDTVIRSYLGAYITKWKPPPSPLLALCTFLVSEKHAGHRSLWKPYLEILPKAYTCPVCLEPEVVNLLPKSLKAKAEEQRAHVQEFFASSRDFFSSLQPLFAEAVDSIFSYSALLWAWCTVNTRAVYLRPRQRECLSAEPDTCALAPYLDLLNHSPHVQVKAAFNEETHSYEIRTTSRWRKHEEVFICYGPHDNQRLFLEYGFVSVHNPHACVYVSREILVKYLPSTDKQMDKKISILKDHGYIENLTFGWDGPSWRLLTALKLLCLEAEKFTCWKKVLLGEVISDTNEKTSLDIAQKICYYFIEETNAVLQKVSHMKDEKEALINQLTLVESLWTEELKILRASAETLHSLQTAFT
Protein cereblon/Protein FAM3C (Homo sapiens), sequence (Q92520 whole entry, looked up): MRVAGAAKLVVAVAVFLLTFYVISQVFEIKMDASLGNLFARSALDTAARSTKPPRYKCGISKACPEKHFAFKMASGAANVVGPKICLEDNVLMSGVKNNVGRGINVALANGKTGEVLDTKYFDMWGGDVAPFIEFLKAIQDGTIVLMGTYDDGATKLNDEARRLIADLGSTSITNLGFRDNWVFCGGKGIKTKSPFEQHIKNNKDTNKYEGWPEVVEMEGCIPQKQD
Protein cereblon/Protein FAM3C (Homo sapiens), sequence (Q96SW2 whole entry, looked up): as the sequence (Q96SW2 whole entry) above
Protein cereblon/G2/mitotic-specific cyclin-B1 (Homo sapiens), sequence (P14635 whole entry, looked up): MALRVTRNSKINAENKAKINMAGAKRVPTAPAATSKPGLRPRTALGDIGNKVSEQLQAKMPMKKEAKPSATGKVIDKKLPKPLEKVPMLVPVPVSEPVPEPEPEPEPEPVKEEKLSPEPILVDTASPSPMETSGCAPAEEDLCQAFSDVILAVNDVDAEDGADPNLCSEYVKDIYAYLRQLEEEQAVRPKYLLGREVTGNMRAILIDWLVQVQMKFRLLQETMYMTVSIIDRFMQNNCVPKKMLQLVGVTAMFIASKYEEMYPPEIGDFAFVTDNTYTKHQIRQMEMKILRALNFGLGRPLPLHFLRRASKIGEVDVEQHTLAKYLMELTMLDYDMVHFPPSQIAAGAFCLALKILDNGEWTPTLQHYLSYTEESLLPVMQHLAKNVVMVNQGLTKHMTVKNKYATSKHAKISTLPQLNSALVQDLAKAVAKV
Protein cereblon/G2/mitotic-specific cyclin-B1 (Homo sapiens), sequence (Q96SW2 whole entry, looked up): as the sequence (Q96SW2 whole entry) above

In the case of `O=C1CCC(N2C(=O)c3cccc(NCCCCCC4CCN(CCNC(=O)c5cc6c(o5)C(=O)c5ccccc5C6=O)CC4)c3C2=O)C(=O)N1` (stereo not drawn), the inhibition result in the test with BXPC-3 is “Active”. In addition, the log2FC in test [1] was -0.69; in test [2], -0.84; in [3] it was -0.64; in [4] it was -0.61; in test [5], -0.63; in test [6] it was -0.64. Besides, the log2FC was 0.66 in test [8]; -0.82 in test [9]; -0.81 in test [10]; 0.6 in test [14]; -0.63 in test [15]; -0.86 in test [17]. For the same compound, the log2FC in [18] is -0.85; in test [19] it was 0.83; in [20] it was -0.63; in [21], -0.97; in test [22], -0.73. The outcome in test [7] and in test [13] was inactive. For the same compound, the outcome in [11], in test [12] and in test [16] was Active.
